Measurements: ChEMBL document CHEMBL1153427, “1-Sulfonyl-4-acylpiperazines as selective cannabinoid-1 receptor (CB1R) inverse agonists for the treatment of obesity” (J Med Chem, 2009)

Columns and labels:
Cannabinoid receptor 1 [1] = target: T1, Cannabinoid receptor 1 (Homo sapiens, UniProt P21554); experiment: Inverse agonist activity at human recombinant CB1R expressed in CHO cells assessed as increase in forskolin-stimulated cAMP level; assay type: functional, cell-based
Outline: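 Recombinant CB1R-CHO cells were incubated with test compound across a range of concentrations, plus forskolin and the phosphodiesterase inhibitor IBMX. Buffer was Earle's balanced salt solution with 5 mM MgCl₂, 10 mM HEPES pH 7.3 and 1 mg/mL BSA, for 30 min at room temperature, with cAMP read out.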

Cannabinoid receptor 1 [2] = target: T1, Cannabinoid receptor 1; experiment: Displacement of [3H]CP-55940 from human recombinant CB1R expressed in CHO cells; assay type: cell-based
Outline: (§1)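 Radioligand competition used 0.5 nM [³H]CP55940 with recombinant human CB1R-CHO or CB2R-CHO membranes. Bound and free ligand were separated by filtration, and IC₅₀ came from nonlinear curve fitting.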

[3] = target: Voltage-gated inwardly rectifying potassium channel KCNH2 (Homo sapiens, UniProt Q12809); experiment: Inhibition of human ERG by MK-0499 binding assay
Sequence of Voltage-gated inwardly rectifying potassium channel KCNH2 (Q12809 whole entry): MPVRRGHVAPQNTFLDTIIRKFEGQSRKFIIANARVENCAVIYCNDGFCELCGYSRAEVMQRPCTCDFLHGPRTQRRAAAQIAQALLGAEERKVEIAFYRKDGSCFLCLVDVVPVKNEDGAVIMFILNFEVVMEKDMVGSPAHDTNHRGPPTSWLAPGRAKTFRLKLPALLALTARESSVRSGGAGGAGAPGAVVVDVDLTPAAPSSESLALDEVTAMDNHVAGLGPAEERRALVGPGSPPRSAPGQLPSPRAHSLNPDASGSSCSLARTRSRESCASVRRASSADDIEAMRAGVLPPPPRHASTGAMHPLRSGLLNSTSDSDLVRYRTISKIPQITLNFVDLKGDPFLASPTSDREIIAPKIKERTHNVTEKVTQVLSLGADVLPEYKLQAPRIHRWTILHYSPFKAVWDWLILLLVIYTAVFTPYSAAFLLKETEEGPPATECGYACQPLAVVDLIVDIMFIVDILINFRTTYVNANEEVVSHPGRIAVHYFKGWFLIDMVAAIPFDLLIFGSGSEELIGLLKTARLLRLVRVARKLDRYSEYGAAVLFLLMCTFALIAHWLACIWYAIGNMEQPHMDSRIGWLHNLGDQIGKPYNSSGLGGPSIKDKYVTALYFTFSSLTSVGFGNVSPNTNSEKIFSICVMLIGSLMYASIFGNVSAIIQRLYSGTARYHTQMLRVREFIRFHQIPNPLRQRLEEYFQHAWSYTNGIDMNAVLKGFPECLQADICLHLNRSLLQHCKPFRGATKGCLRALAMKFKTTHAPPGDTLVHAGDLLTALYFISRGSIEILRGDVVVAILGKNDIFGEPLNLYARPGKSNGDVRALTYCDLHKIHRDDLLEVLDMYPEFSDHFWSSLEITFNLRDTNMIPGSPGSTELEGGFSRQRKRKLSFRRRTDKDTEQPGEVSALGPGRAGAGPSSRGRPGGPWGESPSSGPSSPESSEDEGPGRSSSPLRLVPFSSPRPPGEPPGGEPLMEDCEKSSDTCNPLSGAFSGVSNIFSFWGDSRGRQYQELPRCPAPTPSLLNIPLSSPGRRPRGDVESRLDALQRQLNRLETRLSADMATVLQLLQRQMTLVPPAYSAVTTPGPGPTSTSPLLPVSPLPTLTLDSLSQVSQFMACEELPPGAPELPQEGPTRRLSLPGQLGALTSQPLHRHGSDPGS

Cannabinoid receptor 2 = Cannabinoid receptor 2 (Homo sapiens, UniProt P34972); experiment: Displacement of [3H]CP-55940 from human recombinant CB2R expressed in CHO cells; assay type: cell-based; outline: as §1
Sequence of Cannabinoid receptor 2 (P34972 whole entry): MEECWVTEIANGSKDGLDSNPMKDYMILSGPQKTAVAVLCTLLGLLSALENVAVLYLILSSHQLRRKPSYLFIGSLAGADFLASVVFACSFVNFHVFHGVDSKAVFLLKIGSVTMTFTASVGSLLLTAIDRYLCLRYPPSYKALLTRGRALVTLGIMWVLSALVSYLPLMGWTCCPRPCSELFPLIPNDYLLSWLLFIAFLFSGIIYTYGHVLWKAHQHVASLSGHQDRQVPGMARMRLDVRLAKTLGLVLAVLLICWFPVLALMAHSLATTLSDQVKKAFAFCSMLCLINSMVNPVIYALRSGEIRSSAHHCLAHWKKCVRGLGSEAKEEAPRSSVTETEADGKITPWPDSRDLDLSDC

T1 sequence (P21554 whole entry): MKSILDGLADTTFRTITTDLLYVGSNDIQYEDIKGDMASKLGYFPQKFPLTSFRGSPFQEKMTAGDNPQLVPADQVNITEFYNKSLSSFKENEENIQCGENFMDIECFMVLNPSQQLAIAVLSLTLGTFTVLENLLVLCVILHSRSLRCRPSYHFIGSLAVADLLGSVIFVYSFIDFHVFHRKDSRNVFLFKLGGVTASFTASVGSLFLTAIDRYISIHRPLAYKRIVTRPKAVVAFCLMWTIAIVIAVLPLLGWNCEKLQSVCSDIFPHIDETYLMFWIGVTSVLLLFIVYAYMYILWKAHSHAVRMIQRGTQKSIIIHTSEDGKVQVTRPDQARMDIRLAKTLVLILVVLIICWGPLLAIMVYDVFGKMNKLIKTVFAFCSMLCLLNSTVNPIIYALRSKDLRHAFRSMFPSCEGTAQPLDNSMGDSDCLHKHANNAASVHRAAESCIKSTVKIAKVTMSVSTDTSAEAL

Structure (SMILES) | EC50 (Cannabinoid receptor 1 [1]) | IC50 (Cannabinoid receptor 1 [2]) | IC50 (Cannabinoid receptor 2) | IC50 [3]
O=C(C1CCCCC1)N1C2CCC1CN(S(=O)(=O)c1cccc3ccccc13)C2 | 300 nM | 3100 nM |  | 
CC1(C)CN(S(=O)(=O)c2cccc3ccccc23)CCN1C(=O)C1CCCCC1 | 0.6 nM | 700 nM |  | 
O=C(C1CC1)N1CCN(S(=O)(=O)c2ccc(Cl)cc2)CC1 | > 10000 nM | 3500 nM |  | 
CC1CN(C(=O)C2CCCCC2)CCN1S(=O)(=O)c1cccc2ccccc12 (configuration not stated) | 180 nM | 4700 nM |  | 
O=C(C1CC1)N1CCN(S(=O)(=O)c2cc(Cl)c(Cl)cc2Cl)CC1 | 1500 nM | 9700 nM |  | 
CC1CN(S(=O)(=O)c2cccc3ccccc23)CCN1C(=O)C1CCCCC1 (configuration not stated) | 7 nM | 310 nM |  | 
O=C(C1CCCCC1)N1CCN(S(=O)(=O)c2cc(C(F)(F)F)cc(C(F)(F)F)c2)CC1 | 1 nM |  | > 10000 nM | 
O=C(C1CC1)N1CCN(S(=O)(=O)c2cc(Cl)ccc2Cl)CC1 | 90 nM | 6400 nM |  | 
O=C(C1CCCCC1)N1C2CC1CN(S(=O)(=O)c1cccc3ccccc13)C2 | 900 nM | > 10000 nM |  | 
O=C(C1CC1)N1CCN(S(=O)(=O)c2c(Cl)cccc2Cl)CC1 | 1500 nM | 9700 nM |  | 
O=C(C1CC1)N1CCN(S(=O)(=O)c2c(Cl)cc(Cl)cc2Cl)CC1 | 1500 nM | 9700 nM |  | 
O=C([C@@H]1C[C@H]1c1ccc(C(F)(F)F)cc1)N1CCN(S(=O)(=O)c2cc(-c3noc(=O)[nH]3)cc(C(F)(F)F)c2)CC1 |  | 200 nM | > 10000 nM | 
O=C(Cc1ccc(C(F)(F)F)cc1)N1CCN(S(=O)(=O)c2cc(C(F)(F)F)cc(C(F)(F)F)c2)C1 | > 10000 nM | > 10000 nM |  | 
O=C(C1CCCCC1)N1CCN(S(=O)(=O)c2cccc(C(F)(F)F)c2)CC1 | > 10000 nM | 4200 nM |  | 
O=C([C@@H]1C[C@H]1c1ccc(C(F)(F)F)cc1)N1CCN(S(=O)(=O)c2cc(-c3n[nH]c(=O)o3)cc(C(F)(F)F)c2)CC1 |  | 100 nM | > 10000 nM | 
O=C(C1CCCCC1)N1CCN(S(=O)(=O)c2cccc(-c3ccccc3)c2)CC1 | 6 nM | 200 nM | > 10000 nM | 
O=C1CSC(c2cc(C(F)(F)F)cc(S(=O)(=O)N3CCN(C(=O)[C@@H]4C[C@H]4c4ccc(C(F)(F)F)cc4)CC3)c2)=N1 |  | 10 nM | > 10000 nM | 
CN(C)C(=O)Oc1cc(C(F)(F)F)cc(S(=O)(=O)N2CCN(C(=O)[C@@H]3C[C@H]3c3ccc(C(F)(F)F)cc3)CC2)c1 |  | 2 nM |  | 
O=C(C1CCCCC1)N1CCN(S(=O)(=O)c2cccc3ccccc23)CC1c1ccccc1 (configuration not stated) | 600 nM | 9000 nM |  | 
O=C(Cc1ccc(C(F)(F)F)cc1)N1CC(NS(=O)(=O)c2cc(C(F)(F)F)cc(C(F)(F)F)c2)C1 | > 10000 nM | > 10000 nM |  | 
C[C@@H]1CN(S(=O)(=O)c2cccc3ccccc23)C[C@H](C)N1C(=O)C1CCCCC1 | 8 nM | 2800 nM |  | 
O=C(Cc1ccc(C(F)(F)F)cc1)NC1CN(S(=O)(=O)c2cc(C(F)(F)F)cc(C(F)(F)F)c2)C1 | > 10000 nM | > 10000 nM |  | 
O=C(C1CCCCC1)N1CCN(S(=O)(=O)c2cccc3ccccc23)CC1 | 0.6 nM | 95 nM | > 10000 nM | 
Cc1cc(C)cc(S(=O)(=O)N2CCN(C(=O)C3CCCCC3)CC2)c1 | 1.1 nM | 400 nM | > 10000 nM | 
O=C(C1CCCCC1)N1CCN(S(=O)(=O)c2cccc3ccccc23)CC1C(F)(F)F (configuration not stated) | 2.5 nM | 290 nM |  | 
O=C([C@@H]1C[C@H]1c1ccc(C(F)(F)F)cc1)N1CCN(S(=O)(=O)c2cc(-c3n[nH]c(=O)[nH]3)cc(C(F)(F)F)c2)CC1 |  | 400 nM | > 10000 nM | 

The next lines start with results.

EC50 (Cannabinoid receptor 1 [1]) | IC50 (Cannabinoid receptor 1 [2]) | IC50 (Cannabinoid receptor 2) | Structure (SMILES) | IC50 [3]
 | 4 nM | > 10000 nM | O=C([C@@H]1C[C@H]1c1ccc(C(F)(F)F)cc1)N1CCN(S(=O)(=O)c2cc(CCO)cc(C(F)(F)F)c2)CC1 | 900 nM
4.6 nM | 150 nM |  | O=C(Cc1cccc(C(F)(F)F)c1)N1CCN(S(=O)(=O)c2cc(Cl)cc(Cl)c2)CC1 | 
 | 0.6 nM | > 10000 nM | O=C([C@@H]1C[C@H]1c1ccc(C(F)(F)F)cc1)N1CCN(S(=O)(=O)c2cc(-n3nccn3)cc(C(F)(F)F)c2)CC1 | 
1 nM | 5 nM | > 10000 nM | COC(=O)c1cc(C(F)(F)F)cc(S(=O)(=O)N2CCN(C(=O)Cc3ccc(C(F)(F)F)cc3)CC2)c1 | 
 | 0.5 nM |  | COc1cc(C(F)(F)F)cc(S(=O)(=O)N2CCN(C(=O)[C@@H]3C[C@H]3c3ccc(C(F)(F)F)cc3)CC2)c1 | 
 | 3 nM | > 10000 nM | O=C([C@@H]1C[C@H]1c1ccc(C(F)(F)F)cc1)N1CCN(S(=O)(=O)c2cc(-c3c[nH]nn3)cc(C(F)(F)F)c2)CC1 | 
0.3 nM | 220 nM |  | CC(C(=O)N1CCN(S(=O)(=O)c2cc(Cl)cc(Cl)c2)CC1)c1ccccc1 (racemic) | 
2.8 nM | 230 nM |  | CC(C)(C(=O)N1CCN(S(=O)(=O)c2cc(Cl)cc(Cl)c2)CC1)c1ccccc1 | 
 | 5 nM | > 10000 nM | O=C([C@@H]1C[C@H]1c1ccc(C(F)(F)F)cc1)N1CCN(S(=O)(=O)c2cc(C(F)(F)F)cc(C(F)(F)CO)c2)CC1 | 
11 nM | 400 nM |  | CC(C(=O)N1CCN(S(=O)(=O)c2cc(Cl)cc(Cl)c2)CC1)c1ccc(C(F)(F)F)cc1 (stereo in doubt; 20b) | 
 | 10 nM | > 10000 nM | Cc1nnc(-c2cc(C(F)(F)F)cc(S(=O)(=O)N3CCN(C(=O)[C@@H]4C[C@H]4c4ccc(C(F)(F)F)cc4)CC3)c2)[nH]1 | 
40 nM | 3000 nM |  | O=C(Cc1ccccn1)N1CCN(S(=O)(=O)c2cc(Cl)cc(Cl)c2)CC1 | 
 | 6 nM |  | O=C([C@@H]1C[C@H]1c1ccc(C(F)(F)F)cc1)N1CCN(S(=O)(=O)c2cc(O)cc(C(F)(F)F)c2)CC1 | 
 | 0.7 nM | > 10000 nM | O=C([C@@H]1C[C@H]1c1ccc(C(F)(F)F)cc1)N1CCN(S(=O)(=O)c2cc(-n3cccn3)cc(C(F)(F)F)c2)CC1 | 
 | 7 nM | > 10000 nM | O=C([C@@H]1C[C@H]1c1ccc(C(F)(F)F)cc1)N1CCN(S(=O)(=O)c2cc(-n3cncn3)cc(C(F)(F)F)c2)CC1 | 
 | 0.3 nM |  | CC(C)Oc1cc(C(F)(F)F)cc(S(=O)(=O)N2CCN(C(=O)[C@@H]3C[C@H]3c3ccc(C(F)(F)F)cc3)CC2)c1 | 
 | 8 nM | > 10000 nM | CC(C)(O)c1cc(C(F)(F)F)cc(S(=O)(=O)N2CCN(C(=O)[C@@H]3C[C@H]3c3ccc(C(F)(F)F)cc3)CC2)c1 | 
 | 20 nM | > 10000 nM | Cc1[nH]ncc1-c1cc(C(F)(F)F)cc(S(=O)(=O)N2CCN(C(=O)[C@@H]3C[C@H]3c3ccc(C(F)(F)F)cc3)CC2)c1 | 

EC50 (Cannabinoid receptor 1 [1]) | IC50 (Cannabinoid receptor 1 [2]) | IC50 (Cannabinoid receptor 2) | Structure (SMILES) | IC50 [3]
1.5 nM | 20 nM |  | CC(C(=O)N1CCN(S(=O)(=O)c2cc(Cl)cc(Cl)c2)CC1)c1ccc(C(F)(F)F)cc1 (stereo in doubt; 20a) | 
 | 8 nM |  | CC(C)(C)C(=O)Oc1cc(C(F)(F)F)cc(S(=O)(=O)N2CCN(C(=O)[C@@H]3C[C@H]3c3ccc(C(F)(F)F)cc3)CC2)c1 | 
0.5 nM |  | > 10000 nM | O=C(C1CCCCC1)N1CCN(S(=O)(=O)c2cc(Cl)cc(Cl)c2)CC1 | 
2 nM | 800 nM |  | O=C(Cc1ccccc1)N1CCN(S(=O)(=O)c2cc(Cl)cc(Cl)c2)CC1 | 
 | 8 nM |  | CCOC(=O)Oc1cc(C(F)(F)F)cc(S(=O)(=O)N2CCN(C(=O)[C@@H]3C[C@H]3c3ccc(C(F)(F)F)cc3)CC2)c1 | 
 | 9 nM | > 10000 nM | O=C([C@@H]1C[C@H]1c1ccc(C(F)(F)F)cc1)N1CCN(S(=O)(=O)c2cc(-c3cn[nH]c3)cc(C(F)(F)F)c2)CC1 | 
5 nM | 780 nM |  | O=C(C1CC1)N1CCN(S(=O)(=O)c2cc(Cl)cc(Cl)c2)CC1 | 
0.5 nM | 26 nM |  | O=C(CCc1ccc(C(F)(F)F)cc1)N1CCN(S(=O)(=O)c2cc(Cl)cc(Cl)c2)CC1 | 
> 10000 nM | > 10000 nM |  | O=C(c1ccccc1)N1CCN(S(=O)(=O)c2cc(C(F)(F)F)cc(C(F)(F)F)c2)CC1 | 
 | 0.3 nM | > 10000 nM | O=C([C@@H]1C[C@H]1c1ccc(C(F)(F)F)cc1)N1CCN(S(=O)(=O)c2cc(-c3ncon3)cc(C(F)(F)F)c2)CC1 | 
0.5 nM |  |  | N#Cc1ccc(CC(=O)N2CCN(S(=O)(=O)c3cc(Cl)cc(Cl)c3)CC2)cc1 | 
2.2 nM | 470 nM |  | O=C(Cc1ccccc1C(F)(F)F)N1CCN(S(=O)(=O)c2cc(Cl)cc(Cl)c2)CC1 | 
 | 50 nM | > 10000 nM | O=C([C@@H]1C[C@H]1c1ccc(C(F)(F)F)cc1)N1CCN(S(=O)(=O)c2cc(-n3ccnn3)cc(C(F)(F)F)c2)CC1 | 
1 nM | 5 nM | > 10000 nM | O=C(Cc1ccc(C(F)(F)F)cc1)N1CCN(S(=O)(=O)c2cc(C(F)(F)F)cc(C(F)(F)F)c2)CC1 | 
0.5 nM | 16 nM |  | O=C(Cc1ccc(C(F)(F)F)cc1)N1CCN(S(=O)(=O)c2cc(Cl)cc(Cl)c2)CC1 | 
1 nM | 6 nM | > 10000 nM | O=C(Cc1ccc(C(F)(F)F)cc1)N1CCN(S(=O)(=O)c2cc(Br)cc(C(F)(F)F)c2)CC1 | 
 | 400 nM | > 10000 nM | Nc1nnc(-c2cc(C(F)(F)F)cc(S(=O)(=O)N3CCN(C(=O)[C@@H]4C[C@H]4c4ccc(C(F)(F)F)cc4)CC3)c2)o1 | 
